In test [1] the test system is PC-3. Description: Antiproliferative activity against human PC3 cells at 5 to 50 uM after 24 hrs by MTT assay. The test is classed as functional, cell-based. In short, it runs like this:
(§1)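 After 3-4 passages in RPMI 1640 with 10% FBS, cells were seeded at 8 × 10^3 per well and left to attach for 24 h. Medium was then replaced with serum-free RPMI containing compound at 50, 20, 10 or 5 µM. Viability was read by MTT conversion to formazan, and cell number was taken from a standard curve of plated cells, with cells kept in exponential growth.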

Test [2] concerns MDA-MB-231. The test can be described thus: Antimigratory activity against human MDA-MB-231 cells at 50 uM after 24 hrs by wound healing assay. The test is classed as functional, cell-based. Summed up:
(§2)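 Cells grown to >90% confluent monolayer in RPMI 1640 with 10% FBS, glutamine, penicillin/streptomycin at 37 °C, 5% CO2, then scratched with a sterile 200 µL pipette tip. Compounds added in DMSO, in triplicate; PMH 200 µM positive control, DMSO vehicle control. After 24 h serum-starved incubation, cells were fixed and Diff Quick stained. Migrated cells counted in ≥3 random 400× fields, reported as mean ± SEM.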

Test [3] relates to MDA-MB-231. Description: Antiproliferative activity against human MDA-MB-231 cells at 5 to 50 uM after 24 hrs by MTT assay. The test is classed as functional, cell-based. In short, it runs like this:
as §1

For test [4], the system named is PC-3. Description: Antimigratory activity against human PC3 cells after 24 hrs by wound healing assay. The format is functional, cell-based. The conditions noted are these: PC-3, 24 h. In short, it runs like this:
as §2

In test [5] the test system is PC-3. The test can be described thus: Antimigratory activity against human PC3 cells at 50 uM after 24 hrs by wound healing assay. The test is classed as functional, cell-based. In short, it runs like this: as §2
Test [6] relates to MDA-MB-231 (Homo sapiens). The test can be described thus: Antimigratory activity against human MDA-MB-231 cells at 5 to 30 uM after 24 hrs by wound healing assay.
Test [7] deals with MDA-MB-231. Description: Antiproliferative activity against human MDA-MB-231 cells after 24 hrs by MTT assay. The format is functional, cell-based. As to conditions: MDA-MB-231, 24 h. Summed up: as §1
Test [8] relates to MDA-MB-231. Description: Antimigratory activity against human MDA-MB-231 cells at 5 to 30 uM after 24 hrs by wound healing assay. The format is functional, cell-based. Summed up:
as §2

The subject of test [9] is MDA-MB-231. The test can be described thus: Antimigratory activity against human MDA-MB-231 cells after 24 hrs by wound healing assay. The test is classed as functional, cell-based. The conditions noted are these: MDA-MB-231, 24 h. Summed up:
as §2

Test [10] concerns PC-3. Description: Antimigratory activity against human PC3 cells at 200 uM after 24 hrs by wound healing assay. The test is classed as functional, cell-based. In short, it runs like this:
as §2

The subject of test [11] is MDA-MB-231. The test can be described thus: Antimigratory activity against human MDA-MB-231 cells at 200 uM after 24 hrs by wound healing assay. The format is functional, cell-based. In short, it runs like this: as §2

The structures appear in SMILES notation. Active and inactive are the calls of the source. The rule behind the calls is not given here.

On to `CC1=C2CC/C(C)=C/CC[C@](C)(O)[C@@H](O)CC/C(C)=C/[C@@H]2OC1=O`, for which the outcome with PC-3 [1] and in the test on MDA-MB-231 [3] was inactive. Further, in the test with MDA-MB-231 [2], the result was Active.
Regarding `C=CCNC(=O)N(CC=C)C(=O)N(CC=C)C(=O)O[C@H]1CC/C(C)=C/[C@@H]2OC(=O)C(C)=C2CC/C(C)=C/CCC1=C`, the result in the test with PC-3 [1] and with MDA-MB-231 [3] was inactive. Further, half-maximal inhibition in the test with PC-3 [4] (IC50) was put at 24.3 µM. The outcome in the test on PC-3 [5] and with MDA-MB-231 [2] was Active.
For `C=C1CC/C=C(\C)CCC2=C(C)C(=O)O[C@H]2/C=C(\C)CC[C@@H]1OC(=O)NCCCC`, the outcome (in test [6]; in the test on MDA-MB-231 [8]; in the test on PC-3 [5]) was Active. Also, the IC50 was determined as 7 µM in the test on MDA-MB-231 [7] and 4.83 µM with MDA-MB-231 [9]. For the same molecule, the outcome in the test on PC-3 [1] was inactive.
For `CCCCO[C@H]1CC/C(C)=C/[C@@H]2OC(=O)C(C)=C2CC/C(C)=C/CC[C@]1(C)O`, the outcome (in test [6]; with PC-3 [1]; with MDA-MB-231 [8]) was inactive. Further, the IC50 in the test with MDA-MB-231 [7] came out at 20 µM; with MDA-MB-231 [9] it was 30 µM.
Take `CC1=C2CC/C(C)=C/CC[C@]3(C)O[C@H]3CC/C(C)=C/[C@@H]2OC1=O`: the outcome with PC-3 [1] and in the test with MDA-MB-231 [3] was inactive.
Take `CC1=C2CC/C(C)=C/CC[C@]3(C)O[C@H]3CC/C(C)=C\[C@H]2OC1`: the outcome in the test on PC-3 [1] and in the test on MDA-MB-231 [3] was inactive. Moreover, the result in the test on PC-3 [5] was Active.
Take `C=C1CC/C=C(\C)CCC2=C(C)C(=O)O[C@H]2/C=C(\C)CC[C@@H]1OC(=O)NCCCCC`: the outcome in the test on PC-3 [1] and in the test with MDA-MB-231 [3] was inactive. Moreover, in the test with MDA-MB-231 [2], the outcome was Active.
Regarding `C=C1CC/C=C(\C)CCC2=C(C)C(=O)O[C@H]2/C=C(\C)CC[C@@H]1OC(=O)NC1CCCCC1`, the outcome (in test [6]; in the test on MDA-MB-231 [8]; with PC-3 [5]) was Active. The IC50 in the test with MDA-MB-231 [7] is 45 µM; in the test with PC-3 [4], 15.5 µM; in the test on MDA-MB-231 [9], 17.2 µM. Further, the result in the test with PC-3 [1] was inactive.
On to `C=C1CC/C=C(\C)CCC2=C(C)C(=O)O[C@H]2/C=C(\C)CC[C@@H]1O`, for which the result in the test on PC-3 [1] and with MDA-MB-231 [3] was inactive. Further, the outcome in the test with MDA-MB-231 [2] was Active.
Regarding `C=C1CC/C=C(\C)CCC2=C(C)C(=O)O[C@H]2/C=C(\C)CC[C@@H]1OC(=O)Nc1ccccc1`, the outcome in the test on PC-3 [1] and with MDA-MB-231 [3] was inactive. For the same molecule, the IC50 with PC-3 [4] was 16.3 µM. Besides, the result in the test on PC-3 [5] and with MDA-MB-231 [2] was Active.
On to `CCCO[C@H]1CC/C(C)=C/[C@@H]2OC(=O)C(C)=C2CC/C(C)=C/CC[C@]1(C)O`, for which the outcome with PC-3 [1] and with MDA-MB-231 [3] was inactive. In addition, the result in the test with PC-3 [5] and in the test on MDA-MB-231 [2] was Active.
Regarding `O=C1NC(=O)/C(=C/c2ccc(O)cc2)N1`, the result in the test with PC-3 [10] and in the test with MDA-MB-231 [11] was Active.
On to `C=C1CC/C=C(\C)CCC2=C(C)C(=O)O[C@H]2/C=C(\C)CC[C@@H]1OC(=O)NCCCCl`, for which the outcome with PC-3 [1] and in the test with MDA-MB-231 [3] was inactive.
Turning to `CO[C@H]1CC/C(C)=C/[C@@H]2OC(=O)C(C)=C2CC/C(C)=C/CC[C@]1(C)O`, the outcome in the test with PC-3 [1] and in the test with MDA-MB-231 [3] was inactive.
In the case of `C=C1CC/C=C(\C)CCC2=C(C)C(=O)O[C@H]2/C=C(\C)CCC1=O`, the result in the test on PC-3 [1] and with MDA-MB-231 [3] was inactive.
For the molecule `CC1=C2CC/C(C)=C/CC[C@]3(C)O[C@H]3CC/C(C)=C/[C@@H]2OC1`, the result with PC-3 [1] and with MDA-MB-231 [3] was inactive. The outcome in the test with MDA-MB-231 [2] was Active.

The record behind these values is ChEMBL document CHEMBL1811910, “Semisynthetic analogues of the marine cembranoid sarcophine as prostate and breast cancer migration inhibitors” (Bioorg Med Chem, 2011).
